Data as given in ChEMBL document CHEMBL4715800, “Synthesis and Antiviral Evaluation of Octadecyloxyethyl Benzyl 9-[(2-Phosphonomethoxy)ethyl]guanine (ODE-Bn-PMEG), a Potent Inhibitor of Transient HPV DNA Amplification” (J Med Chem, 2016).
pEC50: −log10 of the molar value.

Tests used:
[1] = Drug uptake in HFF cells at 1 uM incubated for 1 to 48 hrs using [14C]-labelled compound by liquid scintillation counting; format: ADME, cell-based; conditions: human, TDE = time-dependent effect, time 1-48 hrs
Outline: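 HFF cells exposed to 1 μM [14C]-labelled compound for 1 to 48 h. Cell-associated radioactivity measured in duplicate to assess uptake.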

[2] = Drug metabolism in HFF cells assessed as PMEGpp levels at 1 uM measured for 14 days using [14C]-labelled compound by liquid scintillation counting; format: ADME, cell-based; conditions: human, 336 h, TDE = time-dependent effect, time 14 day
Outline: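 After 48 h exposure to 1 μM [14C]-labelled compound, drug removed from HFF cells. Persistence of intracellular PMEGpp followed over time; average of two separate determinations.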

[3] = Drug metabolism in HFF cells assessed as PMEG levels at 1 uM incubated for 48 hrs using [14C]-labelled compound by liquid scintillation counting; format: ADME, cell-based; conditions: human
Outline: (§1)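 HFF cells exposed for 48 h to 1 μM [14C]-labelled compound, then drug removed. Intracellular PMEG, PMEGp and PMEGpp measured. Values are the average of two separate determinations.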

[4] = Drug metabolism in HFF cells assessed as PMEGp levels at 1 uM incubated for 48 hrs using [14C]-labelled compound by liquid scintillation counting; format: ADME, cell-based; conditions: human; outline: as §1
[5] = Inhibition of HPV-11 DNA amplification in HEK293 cells incubated for 48 hrs by qPCR analysis; format: functional, cell-based, human papillomavirus 11
Outline: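 HEK-293 cells cotransfected with an HPV-11 origin-containing plasmid and HPV-11 E1 and E2 expression vectors, then exposed to drug dilutions and incubated. Ori-plasmid amplification is measured by quantitative real-time PCR and EC50 is calculated. At least three independent experiments.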

[6] = Selectivity index, ratio of CC50 for C-33-A cells to EC50 for inhibition of HPV-18 DNA amplification in C-33-A cells
Outline: (§2)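 Ratio CC50/EC50. CC50 is from CellTiter-Glo in C33A cells. EC50 is from NanoLuc luciferase readout of HPV ori-plasmid replication in C33A cells cotransfected with type-matched E1/E2 vectors.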

[7] = Inhibition of HPV-16 DNA amplification in C-33-A cells incubated for 48 hrs by luciferase reporter gene assay; format: functional, cell-based, Human papillomavirus 16
Outline: (§3)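 HPV-negative cervical cancer C33A cells transiently transfected with type-matched HPV-11, -16 or -18 E1 and E2 expression vectors plus an ori-plasmid carrying a NanoLuc reporter. After drug dilutions and incubation, ori-plasmid replication is read as the rise in luciferase activity and EC50 is determined. Cytotoxicity (CC50) is measured in C33A cells by CellTiter-Glo.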

[8] = Selectivity index, ratio of CC50 for C-33-A cells to EC90 for inhibition of HPV-11 DNA amplification in C-33-A cells
[9] = (§4) Cytotoxicity in human C-33-A cells by CellTiter-Glo reagent assay; format: cell-based; conditions: C-33-A cells; outline: as §3
[10] = Selectivity index, ratio of CC50 for C-33-A cells to EC90 for inhibition of HPV-18 DNA amplification in C-33-A cells
Outline: (§5)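 Ratio CC50/EC90. CC50 is from CellTiter-Glo cytotoxicity in C33A cells. EC90 is from NanoLuc luciferase readout of HPV-16 or -18 ori-plasmid replication in C33A cells cotransfected with type-matched E1/E2 vectors.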

[11] = Selectivity index, ratio of CC50 for C-33-A cells to EC90 for inhibition of HPV-16 DNA amplification in C-33-A cells; outline: as §5
[12] = Inhibition of HPV-18 DNA amplification in C-33-A cells incubated for 48 hrs by luciferase reporter gene assay; format: functional, cell-based, human papillomavirus 18; outline: as §3
[13] = Selectivity index, ratio of CC50 for C-33-A cells to EC50 for inhibition of HPV-11 DNA amplification in C-33-A cells; outline: as §2
[14] = Inhibition of HPV-16 DNA amplification in HEK293 cells incubated for 48 hrs by qPCR analysis; format: functional, cell-based, Human papillomavirus 16
Outline: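 HEK-293 cells cotransfected with an HPV-16 origin-containing plasmid and HPV-16 E1 and E2 expression vectors, then treated with drug dilutions and incubated. Ori-plasmid amplification quantified by real-time qPCR; EC50 calculated from at least three independent experiments.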

[15] = Inhibition of HPV-11 DNA amplification in C-33-A cells incubated for 48 hrs by luciferase reporter gene assay; format: functional, cell-based, human papillomavirus 11; outline: as §3
[16] = Selectivity index, ratio of CC50 for C-33-A cells to EC50 for inhibition of HPV-16 DNA amplification in C-33-A cells; outline: as §2
[17] = Selectivity index, ratio of CC50 for HEK293 cells to EC50 for inhibition of HPV-11 DNA amplification in HEK293 cells
Outline: (§6)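 Ratio CC50/EC50 in HEK-293 cells. CC50 is by CellTiter-Glo. EC50 is by qPCR of HPV-11 or HPV-16 ori-plasmid amplification in cells cotransfected with type-matched E1/E2 expression vectors.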

[18] = Selectivity index, ratio of CC50 for HEK293 cells to EC50 for inhibition of HPV-16 DNA amplification in HEK293 cells; outline: as §6
[19] = Selectivity index, ratio of CC50 for human PBMC to EC50 for inhibition of HIV1 92US727 replication in PHA-P-stimulated human PBMCs; format: toxicity; conditions: pbmc
Outline: (§7)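 Human PBMCs infected with a clinical HIV-1 isolate, with AZT as positive control. EC50 and CC50 reported as mean ± SD of three replicates; selectivity index = CC50/EC50.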

C-33-A = test: as §4; format: cell-based; conditions: c-33-a; outline: as §3
[20] = Inhibition of HSV2 replication in HFF cells incubated for 7 days; format: functional, cell-based, Human alphaherpesvirus 2; conditions: hff
[21] = Cytotoxicity in human PBMC cells; format: cell-based; conditions: pbmc; outline: as §7
human papillomavirus 11 = test: Potency index, ratio of EC50 for cidofovir to EC50 for test compound for inhibition of HPV-11 DNA amplification in C-33-A cells incubated for 48 hrs by luciferase reporter gene assay; format: functional
[22] = Selectivity index, ratio of CC50 for HFF to EC50 for inhibition of HSV2 replication in HFF cells; format: toxicity, cell-based; conditions: human
HFF = test: Cytotoxicity in HFF cells incubated for 7 days by CellTiter-Glo assay; format: cell-based; conditions: human, hff, 168 h; time 7 day
HEK293 = test: Cytotoxicity in HEK293 cells by CellTiter-Glo assay; conditions: human, hek293
[23] = Inhibition of HIV1 92US727 replication in PHA-P-stimulated human PBMCs incubated for 7 days by reverse transcriptase activity based assay; format: functional, cell-based, Human immunodeficiency virus 1, PBMC; conditions: pbmc
Outline: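 Human PBMCs infected with a clinical HIV-1 isolate, with AZT as the positive control. Results are the mean of three replicates.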

[24] = Stability in MEM supplemented with either normal or heat inactivated 10% FBS assessed as compound remaining at 37 degC after 38 days by reverse phase HPLC analysis; conditions: time 38.0 day
Outline: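 Compound incubated at 37 °C in MEM with 10% FBS, either normal or heat-inactivated. After 38 days, analysed by reverse-phase HPLC on a polar RP column with a water/methanol gradient at 0.8 mL/min. Remaining parent and monoester degradation product quantified as peak area.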

[25] = Human papillomavirus 16, C-33-A, 48 h
[26] = human papillomavirus 18, C-33-A, 48 h
[27] = human papillomavirus 11, C-33-A, 48 h

In the case of `CCCCCCCCCCCCCCCCCCOCCOP(=O)(O)COCCn1cnc2c(=O)[nH]c(N)nc21`, the Drug uptake [1] was “Tde”.

For `CCCCCCCCCCCCCCCCCCOCCOP(=O)(COCCn1cnc2c(=O)[nH]c(N)nc21)OCc1ccccc1` (stereo not given), the Drug uptake [1] was “Tde”, the Drug metabolism [2] was “Tde” and the Drug uptake [3] was “Metabolite_Detected”. For the same molecule, the Drug uptake [4] was “Metabolite_Detected”.

With `CCCCCCCCCCCCCCCCCCOCCOP(=O)(COCCn1cnc2c(=O)[nH]c(N)nc21)Oc1ccccc1` (stereo not given) the pEC50 [5] was 5.02, the “Ratio CC50/EC50” value [6] was 980 and the pEC50 [7, 25] was 7.05. For the same molecule, the EC90 [7, 25] was 490 nM, the Ratio [8] was 80 and the CC50 [9] was 49000 nM. The Ratio [10] was 210, the Ratio [11] was 120 and the pEC50 [12, 26] was 7.22. For the same molecule, the EC90 [12, 26] was 280 nM, the “Ratio CC50/EC50” value [13] was 490 and the pEC50 [14] was 5.28. For the same molecule, the pEC50 [15, 27] was 7.00, the EC90 [15, 27] was 610 nM and the “Ratio CC50/EC50” value [16] was 670.

In the case of `CCCCCCCCCCCCCCCCCCOCCOP(=O)(COCCn1cnc2c(=O)[nH]c(N)nc21)OCc1ccccc1` (stereo in doubt; form 1) [listing 1 of 2 here], the “Ratio CC50/EC50” value [17] was 42, the “Ratio CC50/EC50” value [6] was >100 and the pEC50 ([7]; c-33-a) was 7.40. For the same molecule, the EC90 ([7]; time 48 hrs) was 640 nM, the “Ratio CC50/EC50” value [18] was 85 and the “Ratio CC50/EC50” value [19] was 11. For the same molecule, the Ratio [8] was 15, the CC50 (C-33-A) was ≥ 10000 nM and the Ratio [10] was >17. For the same molecule, the Ratio [11] was >16, the pEC50 ([12]; c-33-a) was 7.00 and the EC90 ([12]; time 48 hrs) was 590 nM. The “Ratio CC50/EC50” value [13] was 61, the pEC50 [20] was 7.66 and the CC50 [21] was 20 nM. For the same molecule, the “Ratio EC50” value (human papillomavirus 11) was >300, the pEC50 [14] was 6.70 and the pEC50 ([15]; c-33-a) was 6.74. For the same molecule, the EC90 ([15]; time 48 hrs) was 720 nM, the “Ratio CC50/EC50” value [22] was 240 and the CC50 (HFF) was 5200 nM. The CC50 (HEK293) was 17000 nM, the pEC50 [23] was 8.70 and the “Ratio CC50/EC50” value [16] was >250.

For `CCCCCCCCCCCCCCCCCCOCCOP(=O)(COCCn1cnc2c(=O)[nH]c(N)nc21)OCc1ccccc1` (stereo in doubt; form 1) [listing 2 of 2 here], the Stability [24] was 83%.
